T cruzi inh: T. cruzi replication inhibition | T. cruzi beta-gal in NIH3T3, luminescence, 90 h | inhibition, % (concentration not given with the values) | AID 1885 | 300,000 tested, 1.4% active;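 active = mean inhibition across valid replicates above about 55%, limit read from the data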;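 note: signal also drops with host cell toxicity which is not excluded here; 0% = plate median of DMSO wells and 100% = zero luminescence signal; higher percent means less beta-gal luminescence so fewer parasites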
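Test system: β-gal T. cruzi (Tulahuen C4) inside NIH/3T3 cells / Quantity: 5,000 cells/well / Measured by: luminescence from GalScreen with 0.05% NP40, read after 60 min / Medium: DMEM plus 2% FBS / Measure: parasite load inhibition, % / Reagent: Tulahuen C4 trypomastigotes, 5000/well / Schedule: co-culture of at least 90 h after 3 h attachment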
CSC inhib: cancer stem cell inhibition. cancer stem cell-like cells viability, luminescence. inhibition, % at 7.5 µM. 300,000 tested, 1.1% active; in the data active = inhibition above about 75%; tested in HMLE shEcad cells
L major viab: reduces viability of Leishmania major promastigotes | inhibition, % at 10 µM | AID 1063 | resazurin fluorescence viability | 200,000 tested, 9% active; in the data active = inhibition above about 50%;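 note: promastigotes grown with compound for 44 hours at 28 °C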
Mdm2-MdmX inh: inhibitors of human Mdm2/MdmX interaction. SaOS-2 split-luciferase Mdm2/MdmX complementation, luminescence. O15151+Q00987. inhibition, % at 8 µM. 330,000 tested, 3% active. AID 485346;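 active = inhibition of at least 50% at 8 µM in the primary screen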
Target sequence (O15151 whole entry, looked up): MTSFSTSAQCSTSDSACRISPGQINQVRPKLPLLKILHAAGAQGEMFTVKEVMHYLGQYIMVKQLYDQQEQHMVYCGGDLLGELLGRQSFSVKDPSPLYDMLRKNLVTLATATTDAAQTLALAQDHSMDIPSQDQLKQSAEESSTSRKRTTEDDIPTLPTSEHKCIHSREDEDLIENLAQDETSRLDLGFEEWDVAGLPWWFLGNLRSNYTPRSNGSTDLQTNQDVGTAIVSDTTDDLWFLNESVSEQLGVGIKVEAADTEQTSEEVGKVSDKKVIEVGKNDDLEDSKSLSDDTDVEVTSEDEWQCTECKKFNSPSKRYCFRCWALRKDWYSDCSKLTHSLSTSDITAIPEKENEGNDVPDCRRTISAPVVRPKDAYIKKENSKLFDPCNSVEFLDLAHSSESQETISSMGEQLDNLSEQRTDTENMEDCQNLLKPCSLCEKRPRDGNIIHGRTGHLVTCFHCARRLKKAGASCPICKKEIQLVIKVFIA
Target sequence (Q00987 whole entry, looked up): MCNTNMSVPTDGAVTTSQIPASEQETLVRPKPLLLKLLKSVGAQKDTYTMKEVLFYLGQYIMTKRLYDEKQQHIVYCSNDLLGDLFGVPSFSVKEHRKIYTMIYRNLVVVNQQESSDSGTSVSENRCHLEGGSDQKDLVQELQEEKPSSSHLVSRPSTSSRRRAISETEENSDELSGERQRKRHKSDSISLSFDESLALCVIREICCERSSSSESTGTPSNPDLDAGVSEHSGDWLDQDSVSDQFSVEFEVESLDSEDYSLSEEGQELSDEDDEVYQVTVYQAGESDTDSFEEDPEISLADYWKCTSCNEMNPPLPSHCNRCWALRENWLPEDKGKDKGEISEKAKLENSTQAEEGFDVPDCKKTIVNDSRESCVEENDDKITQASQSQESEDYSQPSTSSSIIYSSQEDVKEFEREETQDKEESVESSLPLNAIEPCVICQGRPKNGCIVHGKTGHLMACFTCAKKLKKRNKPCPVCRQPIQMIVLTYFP
SKKanGAS inh: blocks kanamycin growth of S. pyogenes SKKanGAS strain | BacTiter-Glo, 6 h | inhibition, % at 7.5 µM | 300,000 tested, 1.3% active;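 active = mean replicate score, as percent of positive control median, at least 50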;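 note: strain carries kanamycin resistance gene driven by streptokinase promoter and grows in 40 µg/ml kanamycin; loss of luminescence reflects streptokinase promoter inhibition or plain growth inhibition; 0% = median of DMSO wells and 100% = positive control at its reference dose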
Beta cell apopt: beta cell apoptosis inhibition. INS-1E cytokine-induced death, ATP luminescence, 48 h; percent of positive-control rescue, neutral wells zero. protection from apoptosis, % (concentration not given with the values). 300,000 tested, 0.8% active. AID 435005;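 active = Every replicate reaches about 75%, or at least half do and their mean reaches it too, limit read from the data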;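 note: 0% = cytokine-treated negative control wells and 100% = positive control rescue; higher means more ATP so stronger rescue from cytokine killing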
Mdm2-MdmX conf: human Mdm2/MdmX binding inhibition, confirmed. shares compounds with Mdm2-MdmX inh. luminescent assay. inhibition, % at 8 µM. 10,000 tested, 55% active. AID 489028; in the data active = inhibition above about 40%
FLuc counter: inhibits full-length luciferase, flagging false Mdm2/MdmX hits; shares compounds with Mdm2-MdmX inh; SaOS-2 full-length luciferase counterscreen, luminescence; inhibition, % at 8 µM; 6,200 tested, 77% active;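 active = mean inhibition at 8 µM reaching about 37%, which flags the compound as non-specific, limit read from the data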;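 note: p53-null SaOS-2 cells with luciferase driven by a doxycycline-inducible promoter; compound on cells about two nights before reading with doxycycline added after day one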
* hit, by the source's call; nt = no result shown. Hits are enriched below; roughly 9.4% of the tested compounds scored in any of these assays.

SMILES	T cruzi inh	CSC inhib	L major viab	Mdm2-MdmX inh	SKKanGAS inh	Beta cell apopt	Mdm2-MdmX conf	others
Cc1cccc(C)c1OCc1nnc(SCC(=O)Nc2cccc(C(=O)N3CCOCC3)c2)n1C	3.4	-16.1	0.2	52.6*	-2.8	5.6	6.9
CC1=[N+](C)c2ccc3ccccc3c2C1(C)C	69.4*	102.8*	92.8*	85.6*	2.7	98.5*	69.2*	FLuc counter=28.2
COc1ccc(-c2cc(C(=O)N3CCN(c4ccccc4O)CC3)c3ccccc3n2)cc1	nt	17.6	nt	19.0	nt	9.5	nt
C=C(C)CCOC(=O)C(CC(=O)O)NCc1ccco1 (stereo not given)	22.1	-13.3	nt	-11.6	-1.9	-4.2	nt
COc1cc(/C=C2\N=C(c3ccccc3)NNC2=O)cc(OC)c1OC	-16.8	nt	nt	61.0*	8.2	nt	53.6*	FLuc counter=63.5*
CCC(CC)NC(=O)C1CCN(c2ccc(S(=O)(=O)N3CCOCC3)cc2[N+](=O)[O-])CC1	nt	-0.2	nt	-14.7	nt	9.5	nt
Cn1cncc1C#Cc1c(-c2ccc(S(C)(=O)=O)cc2)sc2ccccc12	nt	nt	nt	64.7*	nt	nt	28.4
CSc1ncccc1C(=O)OCC(=O)c1ccc2c(c1)NC(=O)CO2	-14.7	-2.4	nt	67.9*	-2.0	-12.1	20.9
CO/N=C/CC(=O)c1cnc(-c2ccc(Cl)cc2)s1	-14.5	0.0	12.5	-18.9	6.5	0.6	nt
O=C1N/C(=N/c2ccccn2)SC1Cc1ccccc1 (stereo not given)	-1.0	-3.0	-2.7	12.1	8.7	0.9	nt
COc1ccc(-c2c(=O)n(OCc3ccccc3[N+](=O)[O-])c3ccccc3[n+]2[O-])c(OC)c1	9.4	-3.2	19.2	-2.6	-19.5	-3.4	nt
COc1cc(CNC(C)c2ccccc2)cc(Cl)c1OCC(=O)Nc1ccccc1 (stereo not given)	3.4	26.5	33.2	67.7*	-15.0	-6.0	56.3*	FLuc counter=51.5*
CN1CCN(C=Nc2nc3ccccc3nc2N2CCCC2)CC1	37.4	-8.2	10.8	-4.8	-6.8	2.1	nt
O=C(/C=C/c1cccc([N+](=O)[O-])c1)c1cccs1	-3.2	36.7	89.2*	73.6*	3.3	0.5	57.4*	FLuc counter=73.8*
O=C(CCCN1C(=O)/C(=C\c2cccs2)SC1=S)Nc1ccccn1	18.1	16.3	8.0	70.4*	-6.8	3.8	63.7*	FLuc counter=38.2*
CCOC(=O)N1CCN(CC(O)c2ccc3c(c2)CCN3)CC1 (stereo not given)	6.6	-4.2	1.5	-10.0	-1.2	-3.2	nt
CC(C)(C)N1OC2CC1c1nc3ccccc3n1C2 (stereo not given)	-19.2	-7.6	nt	4.5	4.8	0.7	nt
O=C(Cn1cnc2c(oc3nc4c(cc32)CCCC4)c1=O)Nc1cccc(Cl)c1	2.0	-1.1	nt	57.0*	0.6	1.3	1.7
CCOC(=O)C(CCCOc1ccc(C)cc1)C(=O)OCC	0.8	-0.1	-5.7	12.4	-9.0	3.0	nt
CCOc1ccc2nc(SC3CC(=O)N(c4ccc(OC)cc4)C3=O)sc2c1 (stereo not given)	48.7	-5.0	-2.4	65.6*	14.5	-7.5	-27.7
C(=N\Nc1nc2ccccc2[nH]1)/c1cccc2nccnc12	12.6	26.7	nt	73.8*	-3.2	71.6	64.9*	FLuc counter=31.8
COc1ccccc1NS(=O)(=O)c1cccc(N=C2N=C(N)c3ccccc32)c1	-7.0	4.0	5.0	51.1*	1.8	-8.0	23.8
COc1ccccc1-c1cc(C(=O)N/N=C/c2cccs2)c2ccccc2n1	1.0	25.6	50.9*	65.6*	14.3	3.9	35.0
O=C(CSCC(=O)Nc1ccccc1)N/N=C/c1c(O)ccc2ccccc12	13.9	57.6	99.6*	78.9*	12.9	-11.0	72.2*	FLuc counter=28.3
COCc1cc(CN(C)C(=O)C2CCC(=O)N(Cc3cccc(OC)c3)C2)[nH]n1 (stereo not given)	-2.5	-8.1	nt	14.9	0.2	-8.7	nt
SMILES	T cruzi inh	CSC inhib	L major viab	Mdm2-MdmX inh	SKKanGAS inh	Beta cell apopt	Mdm2-MdmX conf	others
CCn1c(=O)cc(SCC(=O)Nc2ccc(OC)c(OC)c2)c2ccccc21	2.1	5.9	19.1	51.9*	-3.2	0.7	42.8*	FLuc counter=58.0*
CC1CCN(C(=O)CN(c2ccc3c(c2)OCCO3)S(=O)(=O)c2ccccc2)CC1	-3.3	-11.2	nt	-24.7	5.5	-0.4	nt
CN1CCN(C(=O)CCCN2C(=O)/C(=C/c3cccc(Br)c3)SC2=S)CC1	66.1*	nt	nt	63.4*	19.5	nt	31.4	FLuc counter=29.2
CN(C)C(=O)CSc1nc2ccc(C(=O)c3ccccc3)cc2[nH]1	2.1	-2.3	nt	-0.1	-7.0	0.0	nt
CN(C)CCCN(C(=O)/C=C/c1cccs1)c1nc2ccc(F)cc2s1	42.5	11.9	16.5	58.6*	2.5	20.1	38.9	FLuc counter=62.7*
COc1ccccc1CCCNC(=O)C1CCC(=O)N(CCc2ccc(Cl)cc2)C1 (stereo not given)	-11.0	-11.1	nt	13.3	-0.2	5.7	nt
CN(c1ccccc1)c1ncccn1	-10.6	-12.4	nt	7.2	-4.0	1.5	nt
NC(=O)c1ccsc1NC(=O)COC(=O)C1CC2CCCC(C1)C2=O (stereo not given)	0.8	nt	nt	-7.8	-0.7	-1.6	nt
C/C(=N\NC(=O)c1nnn(-c2nonc2N)c1CSc1ccc(C)cc1)c1ccco1	8.9	1.5	nt	62.1*	-3.5	2.8	0.1
CCNc1ccc(C(=O)Nc2ccc3nc(C)sc3c2)cc1[N+](=O)[O-]	-15.3	-1.6	5.4	25.4	15.8	5.2	nt
COc1ccc(/C=C2\COc3ccccc3C2=O)c(OC)c1	-4.3	60.2	nt	59.3*	-1.3	4.5	34.0	FLuc counter=76.2*
CCOC(=O)CSc1nnc(-c2cccs2)n1-c1ccccc1	-7.4	-5.3	-4.2	20.0	-0.9	-2.1	nt
O=[N+]([O-])c1ccc(/C=N/Nc2nc(NCc3ccccc3)nc(N3CCOCC3)n2)cc1	0.4	nt	7.5	42.1	24.8	1.0	nt
Cc1ccc(C(=O)N2CCN(c3ccc(NC(=O)c4cccnc4)cc3)CC2)cc1	1.3	11.8	4.1	20.4	0.1	9.2	nt
CCn1c(=O)cc(SCC(=O)N2CCN(C(=O)c3ccco3)CC2)c2ccccc21	10.5	-4.4	7.2	53.2*	4.1	-6.7	32.1
Cc1ccc(S(=O)(=O)NCCc2ccncc2)cc1	3.3	-8.1	-4.1	-4.2	3.6	nt	nt
COc1ccc(N2CCN(S(=O)(=O)c3cn(C)cn3)CC2)cc1	-14.9	-5.3	nt	-3.8	-3.3	-4.9	nt
CCCCCc1cc(=O)oc2c(C(CCN3CCCC3)c3cc(OC)c(OC)c(OC)c3)c(OC)cc(OC)c12 (stereo not given)	49.6	51.9	nt	100.3*	7.0	44.4	62.2*	FLuc counter=39.2*
COc1cc2cncc(Cc3ccc(Cl)cc3)c2cc1OC	nt	0.5	nt	68.6*	nt	-9.6	65.3*	FLuc counter=26.2
CCN(C(=O)c1cc(S(=O)(=O)N2CCOCC2)cn1C)c1cccc(C)c1	-3.2	4.5	nt	1.9	-5.6	-1.6	nt

Screens deposited in PubChem BioAssay by several laboratories.
